# Rows were chosen to be rich in hits. Some 3% of all compounds tested hit in one or more screens of this group.
# TRPC6 act: mouse TRPC6 channel activators, primary screen, cell-based, HEK293, membrane potential dye; Short transient receptor potential channel 6 (Mus musculus), Q61143; HEK293-TRPC6 membrane potential dye fluorescence; active compounds read high; B-score at 10 µM; 310,000 compounds, 0.13% hits; AID 2550, 2010;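 active means B-score of the integrated fluorescence ratio above library mean plus 3 SD, and starting fluorescence ratio within library mean plus 5 SD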;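 further: higher score means more depolarization so channel activation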
# Target sequence (Q61143 whole entry, looked up): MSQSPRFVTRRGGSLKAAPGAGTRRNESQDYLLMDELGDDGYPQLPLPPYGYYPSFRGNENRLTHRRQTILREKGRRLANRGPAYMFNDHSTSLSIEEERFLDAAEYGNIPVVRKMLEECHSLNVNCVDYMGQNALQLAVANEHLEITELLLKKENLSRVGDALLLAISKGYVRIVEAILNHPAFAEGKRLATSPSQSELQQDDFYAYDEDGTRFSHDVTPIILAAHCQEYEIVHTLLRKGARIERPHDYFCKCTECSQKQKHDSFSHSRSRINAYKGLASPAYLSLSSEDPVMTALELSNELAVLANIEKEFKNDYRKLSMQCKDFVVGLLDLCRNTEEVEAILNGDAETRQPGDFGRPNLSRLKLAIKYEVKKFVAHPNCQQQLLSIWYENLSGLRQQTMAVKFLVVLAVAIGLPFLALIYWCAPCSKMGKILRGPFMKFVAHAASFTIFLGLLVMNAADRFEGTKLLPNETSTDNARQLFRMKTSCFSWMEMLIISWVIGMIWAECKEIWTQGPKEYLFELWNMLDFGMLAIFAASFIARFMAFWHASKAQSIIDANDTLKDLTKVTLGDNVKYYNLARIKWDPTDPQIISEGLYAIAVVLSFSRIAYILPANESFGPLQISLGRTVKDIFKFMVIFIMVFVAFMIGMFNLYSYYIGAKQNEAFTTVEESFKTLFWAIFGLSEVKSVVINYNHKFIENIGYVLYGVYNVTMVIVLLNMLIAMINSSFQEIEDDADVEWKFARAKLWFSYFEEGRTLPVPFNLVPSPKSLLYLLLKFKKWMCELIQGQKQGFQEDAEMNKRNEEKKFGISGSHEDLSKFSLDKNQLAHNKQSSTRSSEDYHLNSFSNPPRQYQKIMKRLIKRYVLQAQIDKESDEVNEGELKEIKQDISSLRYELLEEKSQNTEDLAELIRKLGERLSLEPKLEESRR
# TRPC4 block: inhibitors of mouse TRPC4 channel, primary screen, Fluo4 calcium, HEK293 TRPC4beta/mu-opioid cells; DAMGO-evoked Fluo4 calcium flux; active compounds read low; AID 2247, 2010; B-score at 10 µM; 300,000 compounds, 0.39% hits;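 active means B-score over 3 SD under the library average, no early fluorescence shift, positive overall ratio signal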
#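 Assay system – HEK293 line stably carrying TRPC4beta and mu-opioid receptor · Doses – single dose · Detection – Fluo4 calcium-dye fluorescence, kinetic read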
# TRPC6 inh: mouse TRPC6 channel inhibitors, primary screen, cell-based, HEK293, membrane potential dye. 310,000 compounds, 1.1% hits. ACh-evoked depolarization; active compounds read low. Short transient receptor potential channel 6 (Mus musculus), Q61143. AID 2553, 2010. B-score at 10 µM;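 active means B-score under library mean minus 3 SD, initial fluorescence not abnormally high, positive integrated signal ratio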;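 further: B-score derived from integrated fluorescence ratio over the kinetic read; more negative B-score means stronger inhibition of depolarization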
# Kir21 block: inhibitors of mouse Kir2.1 inward-rectifier potassium channel | AID 1672, 2009 | HEK293-Kir2.1, FluxOR thallium flux fluorescence; active compounds read low | Inward rectifier potassium channel 2 (Mus musculus), P35561 | 310,000 compounds, 0.85% hits | B-score at 10 µM;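 active means fluorescence ratio B-score at or below minus 3 SD of library scores, with starting-brightness B-score within 2 SD, cut at about -4.2 in these data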;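 further: channel flux triggered by added potassium and thallium sulfate stimulus; B-score of peak minus minimum fluorescence over baseline after thallium stimulus; more negative B-score means stronger Kir2.1 block with less thallium influx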
# TRPC4 PAM: positive allosteric modulators of TRPC4, primary screen, cell-based, mouse TRPC4beta, HEK293 mu-opioid, Fluo-4 calcium | DAMGO EC20, Fluo-4 Ca2+ flux; active compounds read high | B-score at 10 µM | 310,000 compounds, 0.42% hits;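 active means B-score of calcium response area above 5 SD of library B-scores, with initial fluorescence ratio within 5 SD of library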;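 further: B-score of integrated fluorescence ratio over time as area under calcium response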
# TRPC4 agonist: activators of mouse TRPC4 channel, primary screen, Fluo4 calcium, HEK293 TRPC4beta/mu-opioid cells; Short transient receptor potential channel 4 (Mus musculus), Q9QUQ5; Fluo4 calcium fluorescence; active compounds read high; B-score at 10 µM; 310,000 compounds, 0.49% hits; AID 2237, 2010;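 active means B-score above 5 SD of library B-scores, and initial fluorescence ratio not above library mean plus 5 SD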;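 further: positive B-score marks a calcium rise read as TRPC4 activation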
#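 Test system: HEK293 cells stably co-expressing mouse TRPC4beta and mu-opioid receptor | Schedule: Fluo4 dye loading 45 min at room temperature, 110 s recording | Measured by: Kinetic Fluo4 calcium fluorescence, 5 s baseline at 1 Hz | Evaluation: B score of integrated ratio | Controls: Buffer (low) and maximal DAMGO (high)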
# An asterisk follows results filed as active; i = inactive.
SMILES,TRPC6 act,TRPC4 block,TRPC6 inh,Kir21 block,TRPC4 PAM,TRPC4 agonist
N#C/C(=C\c1cccc(Br)c1)C(=O)N1CCCCC1,i,i,i,-6.9*,i,i
CCN1C(N(C)CCc2cccs2)=N[C@@H](c2ccccc2)C(C(=O)OC)=C1C,i,-5*,i,-2.1,i,i
COc1ccccc1C(c1nnnn1Cc1ccccc1)N1CCN(C2CCCC2)CC1 (stereo unspecified),i,i,i,-1.1,i,i
CN(C(=O)Cn1cccc1C1=NC(c2ccccc2)CO1)c1ccccc1 (stereo unspecified),i,i,i,-4.7*,i,i
CNC(=O)c1[nH]cnc1C(=O)Nc1cccc(OC)c1,i,i,i,-4.5*,i,i
Cc1ccc(CN2CCN(/N=C/C=C/c3ccccc3[N+](=O)[O-])CC2)cc1,i,i,i,-0.78,14*,i
Cc1ccccc1-c1nc(CS(=O)(=O)CC(=O)NCCCN2CC(C)CC(C)C2)c(C)o1 (stereo unspecified),i,i,i,0.28,i,66*
CCCn1c(NCc2cccc(OC)c2OC)nc2ccccc21,i,i,i,-0.57,i,i
CCCN1CCC(NC(=O)CCc2nnc(Cc3cc(OC)ccc3OC)o2)CC1,i,i,i,1.8,10*,55*
C=CCc1cc(Cl)ccc1OCCCNC(C)CC (stereo unspecified),i,i,i,-3.1,i,i
COC(=O)CSc1nnc2n(-c3ccc(OC)cc3)c(=O)c3c4c(sc3n12)CCCCC4,i,-7*,i,2.2,i,i
O=C(Cc1ccccc1)N/N=C/c1ccc(-c2ccc([N+](=O)[O-])cc2)o1,i,i,i,-0.03,i,i
CC[C@H](NC(=O)c1c(C)c(-c2ccccc2)nc2ccccc12)c1ccccc1,13*,i,i,0.75,i,i
CC(C)C(NC(=S)Nc1ccccc1)C(=O)O (stereo unspecified),i,i,i,1.1,i,i
CCCCC(=O)OCc1nc(N)nc(Nc2ccccc2C)n1,i,i,i,0.42,i,i
COc1ccc(S(=O)(=O)N2CCOC23CCN(S(=O)(=O)c2cc(C)ccc2OC)CC3)cc1,i,i,i,-0.31,i,i
O=C1OC(N2CCN(C/C=C/c3ccccc3)CC2)c2ccccc21 (stereo unspecified),i,i,i,0.19,i,83*
O=C(CCC(=O)NNC(=O)c1ccccc1[N+](=O)[O-])NCc1ccccc1,i,i,i,-0.42,i,i
CCC1(C)Cc2ccccc2C(=S)N1 (stereo unspecified),i,i,i,-2.5,i,i
COc1ccccc1C1=NN(C(=O)c2ccccc2)C(c2ccc(Br)cc2)C1 (stereo unspecified),i,i,i,2.7,i,i
Cc1cc(C)nc(/N=C(\N)Nc2ccccc2-c2ccccc2)n1,i,-6*,i,-1.6,i,i
CNC(=S)N1CCN(C(=O)C2CCCO2)CC1 (stereo unspecified),i,i,i,-0.58,i,i
O=C(O)c1ccc(Cl)c(S(=O)(=O)N(Cc2ccccc2)c2ccccc2)c1,i,i,i,-0.47,i,i
CCOC(=O)C1=C(CNCc2ccccc2Cl)NC(=O)NC1c1cccc([N+](=O)[O-])c1 (stereo unspecified),i,i,i,-0.11,i,i
CCCc1nc2oc3c(NCCN(C)C)ncnc3c2c2c1CCCC2,i,-6*,i,-0.53,i,i
CCC(C(=O)NC1CCCCC1)n1c(SCc2cccc(C)c2)nc2ccncc21 (stereo unspecified),i,i,i,0.09,i,i

# High-throughput results as filed in PubChem.
